Assay results: ChEMBL document CHEMBL1134108, “Expedited discovery of second generation NK-1 antagonists: identification of a nonbasic aryloxy substituent” (Bioorg Med Chem Lett, 2001)

Key:
Substance-P receptor [1] = biological target: T1, Substance-P receptor (Homo sapiens, UniProt P25103); test: In vitro inhibition of binding of [125I]Bolton-Hunter SP to Tachykinin receptor 1 in human IM-9 cell line at a concentration of 10 nM; type: cell-based
Outline: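 Single-point screen at 10 nM test compound, run in triplicate, measuring displacement of [125I]Bolton-Hunter SP binding on human IM-9 cells expressing NK-1 receptors.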

[2] = Bioavailability in dog; type: ADME, organism-based, Canis lupus familiaris; conditions: in vivo
Canis familiaris = organism: Canis familiaris; test: In vitro microsome stability tested in dog liver expressed as percent remaining […]; type: functional; conditions: Canis lupus familiaris
Substance-P receptor [3] = biological target: T1, Substance-P receptor; test: In vitro inhibition of binding of [125I]Bolton-Hunter SP to Tachykinin receptor 1 in human IM-9 cell line; type: cell-based

T1 sequence (P25103 whole entry): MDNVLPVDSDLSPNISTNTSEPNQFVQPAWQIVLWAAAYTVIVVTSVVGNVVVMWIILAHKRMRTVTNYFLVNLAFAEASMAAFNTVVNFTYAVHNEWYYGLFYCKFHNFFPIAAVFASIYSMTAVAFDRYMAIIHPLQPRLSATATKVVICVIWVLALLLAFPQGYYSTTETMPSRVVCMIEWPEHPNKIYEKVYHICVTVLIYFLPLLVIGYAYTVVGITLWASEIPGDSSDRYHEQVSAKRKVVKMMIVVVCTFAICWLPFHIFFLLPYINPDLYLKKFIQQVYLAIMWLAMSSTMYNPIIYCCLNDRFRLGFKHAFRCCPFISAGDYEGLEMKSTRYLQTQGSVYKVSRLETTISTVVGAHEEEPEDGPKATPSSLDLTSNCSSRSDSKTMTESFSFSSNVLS

Row | SMILES | inhibition (Substance-P receptor [1]) [%] | bioavailability [2] [%] | IC50 (Substance-P receptor [3]) [nM] | Remaining (Canis familiaris) [%]
1 | COc1ccccc1CN(C[C@@H](Cc1c[nH]c2ccccc12)NC(=O)COc1ccc(-n2ccnc2)cc1)C(C)=O | – | 14 | 0.48 | 87
2 | COc1ccc(C(=O)CCC(=O)NC(Cc2c[nH]c3ccccc23)CN(Cc2ccccc2OC)C(C)=O)cc1 (configuration not stated) | 63 | – | 3.3 | –
3 | COc1ccccc1CN(CC(Cc1c[nH]c2ccccc12)NC(=O)Cc1ccc2c(c1)OCCO2)C(C)=O (configuration not stated) | 46 | – | 8.3 | –
4 | CC(=O)N(Cc1ccccc1Cl)C[C@@H](Cc1c[nH]c2ccccc12)NC(=O)COc1ccc(-n2ccnc2)cc1 | – | 36 | – | 96
5 | COc1ccc(OCC(=O)NC(Cc2c[nH]c3ccccc23)CN(Cc2ccccc2OC)C(C)=O)cc1 (configuration not stated) | 52 | – | 10.2 | –
6 | COc1ccccc1CN(CC(Cc1c[nH]c2ccccc12)NC(=O)CCC(=O)c1ccc(F)cc1)C(C)=O (configuration not stated) | 66 | – | 6 | –
7 | COc1ccccc1CN(CC(Cc1c[nH]c2ccccc12)NC(=O)COc1ccc(CO)cc1)C(C)=O (configuration not stated) | 87 | – | 0.82 | –
8 | COc1ccccc1CN(C[C@@H](Cc1c[nH]c2ccccc12)NC(=O)COc1ccc(-c2csnn2)cc1)C(C)=O | – | 47 | 0.98 | 67
9 | COc1ccccc1CN(CC(Cc1c[nH]c2ccccc12)NC(=O)COc1ccc(C(C)=O)cc1)C(C)=O (configuration not stated) | 68 | – | 3.5 | –
10 | COc1ccccc1CN(C[C@@H](Cc1c[nH]c2ccccc12)NC(=O)COc1ccc(CO)cc1)C(C)=O | – | 17 | 0.43 | 28
11 | CCOCC(=O)NC(Cc1c[nH]c2ccccc12)CN(Cc1ccccc1OC)C(C)=O (configuration not stated) | 4 | – | – | –
12 | COc1cccc(OCC(=O)NC(Cc2c[nH]c3ccccc23)CN(Cc2ccccc2OC)C(C)=O)c1 (configuration not stated) | 3 | – | – | –
13 | COc1ccccc1CN(C[C@@H](Cc1c[nH]c2ccccc12)NC(=O)CN1CCC(N2CCCCC2)CC1)C(C)=O [LANEPITANT] | – | 9 | – | –

Second part, led by results:

Row | inhibition (Substance-P receptor [1]) [%] | bioavailability [2] [%] | IC50 (Substance-P receptor [3]) [nM] | SMILES | Remaining (Canis familiaris) [%]
14 | 19 | – | – | COc1ccccc1CN(CC(Cc1c[nH]c2ccccc12)NC(=O)COc1ccc(Cl)cc1)C(C)=O (configuration not stated) | –
15 | 81 | – | 9.7 | COc1ccc(CC(=O)NC(Cc2c[nH]c3ccccc23)CN(Cc2ccccc2OC)C(C)=O)cc1 (configuration not stated) | –
16 | 13 | – | – | COc1ccc(C(=O)NC(Cc2c[nH]c3ccccc23)CN(Cc2ccccc2OC)C(C)=O)cc1 (configuration not stated) | –
17 | 49 | – | – | COc1ccccc1CN(CC(Cc1c[nH]c2ccccc12)NC(=O)CCC(=O)c1ccc(Cl)cc1)C(C)=O (configuration not stated) | –
18 | 20 | – | – | COc1ccccc1CN(CC(Cc1c[nH]c2ccccc12)NC(=O)CCc1ccccc1)C(C)=O (configuration not stated) | –
19 | 25 | – | – | COc1ccccc1CN(CC(Cc1c[nH]c2ccccc12)NC(=O)Cc1ccc(O)cc1)C(C)=O (configuration not stated) | –
20 | 42 | – | 24 | COc1ccccc1CN(CC(Cc1c[nH]c2ccccc12)NC(=O)COc1ccccc1OC)C(C)=O (configuration not stated) | –
21 | 30 | – | – | COc1ccccc1CN(CC(Cc1c[nH]c2ccccc12)NC(=O)Cc1ccccc1Cl)C(C)=O (configuration not stated) | –
22 | 18 | – | – | COc1ccccc1CN(CC(Cc1c[nH]c2ccccc12)NC(=O)Cc1ccccc1)C(C)=O (configuration not stated) | –
23 | 0 | – | – | COc1ccccc1CN(CC(Cc1c[nH]c2ccccc12)NC(=O)c1ccccc1)C(C)=O (configuration not stated) | –
24 | 22 | – | – | COc1cccc(CC(=O)NC(Cc2c[nH]c3ccccc23)CN(Cc2ccccc2OC)C(C)=O)c1 (configuration not stated) | –
25 | 41 | – | 10.8 | COc1ccccc1CN(CC(Cc1c[nH]c2ccccc12)NC(=O)CSc1ccccn1)C(C)=O (configuration not stated) | –
26 | 20 | – | 34 | COc1ccccc1CN(C[C@@H](Cc1c[nH]c2ccccc12)NC(=O)CCC(=O)c1ccccc1)C(C)=O | –
27 | 0 | – | – | COc1ccccc1CN(CC(Cc1c[nH]c2ccccc12)NC(=O)c1ccccc1Cl)C(C)=O (configuration not stated) | –
28 | 59 | – | 3.2 | COc1ccccc1CN(CC(Cc1c[nH]c2ccccc12)NC(=O)COc1ccc(O)cc1)C(C)=O (configuration not stated) | –
29 | 23 | – | – | COc1ccccc1CC(=O)NC(Cc1c[nH]c2ccccc12)CN(Cc1ccccc1OC)C(C)=O (configuration not stated) | –
